Data on three compounds can be found in article PMC4456214 (Molecular cancer therapeutics, 2015).

Values joined by “and” are separate entries in the source; they are usually repeats but may differ in a detail not shown here. Equal values may be shown once. Some results are limits rather than exact numbers.

By EC50 is commonly meant the midpoint of the concentration-response curve. What is called Kd is the equilibrium constant for the complex coming apart.

In one data set the target is Hsp70-Bag3 interaction (Homo sapiens, UniProt P0DMV8). Put plainly: Co-immunoprecipitation of Hsp70 from HeLa cells, blotted for Bag3. Type of data set: cell-based. The following applies: 50 μM. In a few lines: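 HeLa extracts in M-PER lysis buffer at 5 mg total protein per mL. 500 μL samples took rabbit polyclonal anti-Hsp70 or goat IgG control, plus 1% DMSO or test compound at 50 μM final (5 mM stock). Rotated overnight at 4 °C, then 4 h on protein A/G Sepharose. Washed in PBS pH 7.4, eluted in SDS dye, run on 4–15% Tris-Tricine gel, immunoblotted for Hsp70 and Bag3 with chemiluminescence detection. Triplicate, quantification averaged.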
Chain of Hsp70-Bag3 interaction (P0DMV8 2-641 limits assumed): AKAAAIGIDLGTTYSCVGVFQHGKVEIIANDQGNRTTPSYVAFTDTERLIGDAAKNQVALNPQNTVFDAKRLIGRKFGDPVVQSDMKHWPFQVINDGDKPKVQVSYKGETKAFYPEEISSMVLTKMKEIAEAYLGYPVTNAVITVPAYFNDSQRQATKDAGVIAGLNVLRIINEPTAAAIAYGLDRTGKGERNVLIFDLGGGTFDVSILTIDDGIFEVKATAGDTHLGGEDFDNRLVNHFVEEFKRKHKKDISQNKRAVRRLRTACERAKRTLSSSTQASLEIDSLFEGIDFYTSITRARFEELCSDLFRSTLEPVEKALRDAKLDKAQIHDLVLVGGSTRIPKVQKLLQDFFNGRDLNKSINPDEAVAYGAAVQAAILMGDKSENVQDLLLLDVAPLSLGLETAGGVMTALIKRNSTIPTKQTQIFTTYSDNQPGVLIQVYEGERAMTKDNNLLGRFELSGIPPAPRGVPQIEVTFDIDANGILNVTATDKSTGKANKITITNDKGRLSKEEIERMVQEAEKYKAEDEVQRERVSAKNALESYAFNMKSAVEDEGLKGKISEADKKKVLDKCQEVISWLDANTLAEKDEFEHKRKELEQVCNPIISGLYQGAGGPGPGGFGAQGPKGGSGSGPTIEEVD

The test system of a further data set is OPM1. Put plainly: Luciferase viability assay, multiple myeloma line OPM1. The following applies: 72 hours. Format: cell-based, Human. In a few lines:
(§1)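 Myeloma cells stably transduced with firefly luciferase were exposed to test compound at 11 concentrations between 30 nM and 30 uM for 72 h. Luciferin substrate was then added and bioluminescence read. Signal was normalised to mock-treated wells (100%) and no-cell wells (0%). IC50 came from fitted dose-response curves.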

The next data set deals with MCF7. As to the kind of experiment: MTT cell proliferation assay, MCF7. The note with it: 72 hours. Type of data set: cell-based. In a few lines: (§2)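 Cells were plated at 2000 per well (MEFs) or 5000 per well (HeLa, MCF7) and left to attach overnight. Test compound at various concentrations was added, final DMSO 1%, for 72 h at 5% CO2. After 3 PBS washes, fresh medium with MTT reagent was added for 4 h at 37 °C in the dark, then detergent buffer. Absorbance was read at 570 nm. At least two independent experiments, each in triplicate.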
In general terms: Tetrazolium assays rely on reduction of a dye to a coloured formazan, in cell work by metabolically active cells.

The subject of the next data set is HeLa xenograft. Put plainly: HeLa xenograft model. Type of data set: in vivo. The following applies: 3 mg/kg, nude mice. In a few lines: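 One million HeLa cells in Matrigel were injected subcutaneously on both flanks of 6-week-old NCR nude mice. Once tumours were established, test compound at 3 mg/kg or 1:1 PBS:DMSO vehicle was given intraperitoneally on days 2, 4 and 6 (n=5 mice, 10 tumours per group). Tumours were measured by caliper every other day and mean volumes plotted with SEM.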

The next data set can be described thus: Pharmacokinetics in mice. Type of data set: in vivo, NSG mice. In a few lines: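 NSG mice (three per group) received test compound at 0.3, 1 or 3 mg/kg intraperitoneally in 1:1 DMSO:PBS, dosed twice weekly for 2 weeks. After the final dose, tail-vein blood was taken at 1, 3, 8 and 24 h. Plasma levels were measured by LC-MS, and pharmacokinetic parameters including terminal half-life were calculated.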

In the next data set the test system is OPM2. Put plainly: Luciferase viability assay, multiple myeloma line OPM2. Type of data set: cell-based, Human. The following applies: 72 hours. In a few lines:
as §1

Data set [1] deals with FoxM1, HuR, p21, p27 in MCF7 breast cancer cells. Put plainly: Western blot of cancer signaling proteins in MCF7 cells. Type of data set: cell-based. (In general: A western blot detects proteins with antibodies after separation by electrophoresis.)
The subject of data set [2] is mouse embryonic fibroblasts (MEFs). Put plainly: MTT cell proliferation assay in normal fibroblasts. Format: cell-based. The following applies: read-out: EC50, MEFs, 72 hours. In a few lines:
as §2

Another data set relates to HeLa. Put plainly: MTT cell proliferation assay, HeLa. The note with it: 72 hours. Format: cell-based. In a few lines:
as §2

The test system of another data set is MCF7 xenografts. As to the kind of experiment: MCF7 xenograft model. Type of data set: in vivo, nude mice. In a few lines:
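One million MCF7 cells in Matrigel went subcutaneously on both flanks of 6-week-old NCR nude mice. After tumours reached 100 mm3, test compound at 3 mg/kg or 1:1 PBS:DMSO vehicle was given intraperitoneally on days 0, 2 and 4 (n=5 mice, 10 tumours). Caliper measurements every other day, mean volume with SEM. Treated tumours from three animals were Western blotted for signalling proteins.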

A further data set in a line: Animal toxicity study. Type of data set: in vivo, NSG mice.
A further data set addresses Bag3 (Homo sapiens) (UniProt O95817). The following applies: cited from earlier work.
Setting [3] is: MCF7 xenograft tumors, Western blot.

Chain of Hsp70 (P0DMV8 2-641): as the sequence (P0DMV8 2-641 limits assumed) above
Chain of Bag3 (Homo sapiens) (O95817 2-575): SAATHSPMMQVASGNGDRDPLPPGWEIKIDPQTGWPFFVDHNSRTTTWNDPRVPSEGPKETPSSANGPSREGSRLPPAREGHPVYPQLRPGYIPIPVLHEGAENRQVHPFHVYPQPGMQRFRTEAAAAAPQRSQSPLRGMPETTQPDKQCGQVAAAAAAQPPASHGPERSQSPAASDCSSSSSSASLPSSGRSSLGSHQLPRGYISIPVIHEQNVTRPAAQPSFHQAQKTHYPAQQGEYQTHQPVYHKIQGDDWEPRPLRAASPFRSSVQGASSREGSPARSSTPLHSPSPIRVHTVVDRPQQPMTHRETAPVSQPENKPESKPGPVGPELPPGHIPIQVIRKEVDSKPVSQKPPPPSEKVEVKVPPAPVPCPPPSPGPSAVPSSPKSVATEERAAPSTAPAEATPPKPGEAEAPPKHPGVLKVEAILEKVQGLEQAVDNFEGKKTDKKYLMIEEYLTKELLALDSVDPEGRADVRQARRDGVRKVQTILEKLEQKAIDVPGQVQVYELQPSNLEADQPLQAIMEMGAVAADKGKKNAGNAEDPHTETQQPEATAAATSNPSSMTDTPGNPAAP

For YM-01 [reference compound], on Hsp70-Bag3 interaction, the “reduction of Hsp70-Bag3 interaction” value is given as ~ 60%.
For the compound `CCn1c(=O)/c(=C2\Sc3cc(Cl)ccc3N2C)s/c1=C\c1scc[n+]1Cc1ccccc1.[Cl-]` [JG-98], the “sensitivity of OPM1” value with OPM1 was “relatively less sensitive”. Also, the “activity against MCF7” value in the data set with MCF7 is recorded as “sub-micromolar activity”. Further, the “tumor growth, HeLa xenograft” value with HeLa xenograft is reported as “suppressed tumor growth”. Further, the level in plasma in the data set “Pharmacokinetics in mice” (3 mg/kg intraperitoneal, after 1 hour, NSG mice) is on record as ~ 70 nM. Moreover, the terminal half-life entry in the data set “Pharmacokinetics in mice” (all three doses (0.3, 1, 3 mg/kg) intraperitoneal, NSG mice) is reported as “approximately 20 hours”. In the data set “Pharmacokinetics in mice” (compared with YM-01), the stability in animals entry is recorded as “more stable than YM-01”. Moreover, in the data set “Pharmacokinetics in mice” (mice), the oral bioavailability result is “not orally bioavailable”. Further, at Hsp70-Bag3 interaction, the “reduction of Hsp70-Bag3 interaction” value was ~ 60%. Moreover, in the data set on OPM2, the “sensitivity of OPM2” value is “relatively less sensitive”. Besides, in data set [1], the “levels of FoxM1 and HuR” value was “reduced”; the “levels of the cell cycle inhibitors p27 and p21” value is on record as “increasing”. Further, the concentration giving a half-maximal response (EC50) in [2] was 4.5 µM and ~4.5 µM. Besides, the “activity against HeLa” value in the data set with HeLa is given as “sub-micromolar activity”. In addition, the “tumor growth, MCF7 xenograft” value in the data set with MCF7 xenografts (3 mg/kg intraperitoneal on days 0, 2 and 4, nude mice) is “limited tumor growth until day 6”. Further, in the data set on MCF7 xenografts (setting [3]), the “HuR and FoxM1 in tumor samples” value is reported as “tended to be decreased”; the “p21 in tumor samples” value is given as “significantly elevated”. Further, the weight loss in the data set “Animal toxicity study” (0.3, 1, 3 mg/kg intraperitoneal twice a week for 2 weeks, NSG mice) is on record as below 10%. In addition, the “alanine aminotransferase and total bilirubin” value in the data set “Animal toxicity study” (after the final dose, markers of liver function) is recorded as “in the normal range”. Besides, the “blood urea nitrogen (BUN) and creatinine levels” value in “Animal toxicity study” (all three dosages, after the final dose, renal function) is recorded as “normal”. Besides, the tolerability result in the data set “Animal toxicity study” (mouse, in vivo, ip) is recorded as “well tolerated”.
On to Hsp70 (from UniProt P0DMV8), for which the Kd with Bag3 (Homo sapiens) is 0.03 µM.
